Active and inactive are the calls of the source. No cut-off for these calls is given here.
Columns and labels:
Homo sapiens [1] = species: Homo sapiens; experiment: Selectivity index, ratio of IC50 for human HDAC8 to IC50 for human HDAC6
Histone deacetylase 8 = target: T1, Histone deacetylase 8 (Homo sapiens, UniProt Q9BY41); experiment: Inhibition of human HDAC8 using RHKAcKAc peptide as substrate
T1 sequence (Q9BY41 whole entry): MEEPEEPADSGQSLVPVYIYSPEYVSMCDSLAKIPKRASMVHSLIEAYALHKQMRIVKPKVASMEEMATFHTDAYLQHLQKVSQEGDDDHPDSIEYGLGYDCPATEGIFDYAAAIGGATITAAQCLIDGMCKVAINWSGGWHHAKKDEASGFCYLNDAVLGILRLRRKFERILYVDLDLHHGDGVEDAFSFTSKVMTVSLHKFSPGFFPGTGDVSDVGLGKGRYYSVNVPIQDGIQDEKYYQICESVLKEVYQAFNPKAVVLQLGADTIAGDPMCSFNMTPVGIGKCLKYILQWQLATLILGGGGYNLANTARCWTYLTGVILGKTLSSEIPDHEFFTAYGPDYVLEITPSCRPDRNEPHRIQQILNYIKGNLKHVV

Homo sapiens [2] = species: Homo sapiens; experiment: Selectivity index, ratio of IC50 for human HDAC10 to IC50 for human HDAC6
Homo sapiens [3] = species: Homo sapiens; experiment: Selectivity index, ratio of IC50 for human HDAC1 to IC50 for human HDAC6
Histone deacetylase 2 = Histone deacetylase 2 (Homo sapiens, UniProt Q92769); experiment: Inhibition of human HDAC2 using RHKKAc peptide as substrate
Chain of Histone deacetylase 2 (Q92769 whole entry): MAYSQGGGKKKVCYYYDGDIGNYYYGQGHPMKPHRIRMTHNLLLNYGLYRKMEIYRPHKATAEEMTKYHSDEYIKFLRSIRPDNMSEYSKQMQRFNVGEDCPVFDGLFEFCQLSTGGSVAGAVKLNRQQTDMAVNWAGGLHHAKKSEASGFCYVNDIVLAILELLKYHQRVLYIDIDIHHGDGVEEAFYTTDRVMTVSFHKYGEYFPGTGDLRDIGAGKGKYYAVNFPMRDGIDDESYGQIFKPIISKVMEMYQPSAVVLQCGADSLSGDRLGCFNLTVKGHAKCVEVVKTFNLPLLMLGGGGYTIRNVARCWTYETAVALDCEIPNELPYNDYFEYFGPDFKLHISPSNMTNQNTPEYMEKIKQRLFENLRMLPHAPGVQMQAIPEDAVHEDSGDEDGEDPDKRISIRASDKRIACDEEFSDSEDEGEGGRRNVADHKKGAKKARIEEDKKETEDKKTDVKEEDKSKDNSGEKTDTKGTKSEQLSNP

Histone deacetylase 3 = Histone deacetylase 3 (Homo sapiens, UniProt O15379)
Chain of Histone deacetylase 3 (O15379 whole entry): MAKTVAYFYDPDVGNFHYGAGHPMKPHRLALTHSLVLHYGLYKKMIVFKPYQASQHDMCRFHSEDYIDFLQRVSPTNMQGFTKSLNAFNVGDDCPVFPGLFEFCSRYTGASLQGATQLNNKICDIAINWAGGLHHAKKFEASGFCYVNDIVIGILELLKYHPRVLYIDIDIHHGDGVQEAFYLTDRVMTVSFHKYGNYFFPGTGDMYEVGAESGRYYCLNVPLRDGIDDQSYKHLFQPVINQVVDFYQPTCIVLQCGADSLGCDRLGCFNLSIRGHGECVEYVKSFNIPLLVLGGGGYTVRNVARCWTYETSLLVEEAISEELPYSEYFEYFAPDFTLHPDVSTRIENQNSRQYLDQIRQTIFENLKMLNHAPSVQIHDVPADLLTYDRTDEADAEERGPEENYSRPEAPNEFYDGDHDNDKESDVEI

Histone deacetylase 1 = Histone deacetylase 1 (Homo sapiens, UniProt Q13547); experiment: Inhibition of human HDAC1 using RHKKAc peptide as substrate
Chain of Histone deacetylase 1 (Q13547 whole entry): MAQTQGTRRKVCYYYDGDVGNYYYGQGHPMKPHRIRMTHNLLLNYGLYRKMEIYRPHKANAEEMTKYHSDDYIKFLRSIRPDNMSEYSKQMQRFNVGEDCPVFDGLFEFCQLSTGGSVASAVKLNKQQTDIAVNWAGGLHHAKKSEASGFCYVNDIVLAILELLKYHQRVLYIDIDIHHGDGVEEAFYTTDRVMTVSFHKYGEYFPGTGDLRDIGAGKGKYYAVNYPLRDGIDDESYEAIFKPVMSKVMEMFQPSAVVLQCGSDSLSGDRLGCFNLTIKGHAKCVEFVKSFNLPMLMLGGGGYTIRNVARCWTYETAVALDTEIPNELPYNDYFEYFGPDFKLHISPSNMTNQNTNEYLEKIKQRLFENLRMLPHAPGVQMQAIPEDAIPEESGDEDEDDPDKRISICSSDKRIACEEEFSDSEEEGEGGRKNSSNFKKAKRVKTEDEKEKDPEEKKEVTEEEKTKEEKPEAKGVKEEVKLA

Homo sapiens [4] = species: Homo sapiens; experiment: Selectivity index, ratio of IC50 for human HDAC2 to IC50 for human HDAC6
[5] = target: T2, Protein deacetylase HDAC6 (Homo sapiens, UniProt Q9UBN7); experiment: Inhibition of human HDAC6 using RHKKAc peptide as substrate
T2 sequence (Q9UBN7 whole entry): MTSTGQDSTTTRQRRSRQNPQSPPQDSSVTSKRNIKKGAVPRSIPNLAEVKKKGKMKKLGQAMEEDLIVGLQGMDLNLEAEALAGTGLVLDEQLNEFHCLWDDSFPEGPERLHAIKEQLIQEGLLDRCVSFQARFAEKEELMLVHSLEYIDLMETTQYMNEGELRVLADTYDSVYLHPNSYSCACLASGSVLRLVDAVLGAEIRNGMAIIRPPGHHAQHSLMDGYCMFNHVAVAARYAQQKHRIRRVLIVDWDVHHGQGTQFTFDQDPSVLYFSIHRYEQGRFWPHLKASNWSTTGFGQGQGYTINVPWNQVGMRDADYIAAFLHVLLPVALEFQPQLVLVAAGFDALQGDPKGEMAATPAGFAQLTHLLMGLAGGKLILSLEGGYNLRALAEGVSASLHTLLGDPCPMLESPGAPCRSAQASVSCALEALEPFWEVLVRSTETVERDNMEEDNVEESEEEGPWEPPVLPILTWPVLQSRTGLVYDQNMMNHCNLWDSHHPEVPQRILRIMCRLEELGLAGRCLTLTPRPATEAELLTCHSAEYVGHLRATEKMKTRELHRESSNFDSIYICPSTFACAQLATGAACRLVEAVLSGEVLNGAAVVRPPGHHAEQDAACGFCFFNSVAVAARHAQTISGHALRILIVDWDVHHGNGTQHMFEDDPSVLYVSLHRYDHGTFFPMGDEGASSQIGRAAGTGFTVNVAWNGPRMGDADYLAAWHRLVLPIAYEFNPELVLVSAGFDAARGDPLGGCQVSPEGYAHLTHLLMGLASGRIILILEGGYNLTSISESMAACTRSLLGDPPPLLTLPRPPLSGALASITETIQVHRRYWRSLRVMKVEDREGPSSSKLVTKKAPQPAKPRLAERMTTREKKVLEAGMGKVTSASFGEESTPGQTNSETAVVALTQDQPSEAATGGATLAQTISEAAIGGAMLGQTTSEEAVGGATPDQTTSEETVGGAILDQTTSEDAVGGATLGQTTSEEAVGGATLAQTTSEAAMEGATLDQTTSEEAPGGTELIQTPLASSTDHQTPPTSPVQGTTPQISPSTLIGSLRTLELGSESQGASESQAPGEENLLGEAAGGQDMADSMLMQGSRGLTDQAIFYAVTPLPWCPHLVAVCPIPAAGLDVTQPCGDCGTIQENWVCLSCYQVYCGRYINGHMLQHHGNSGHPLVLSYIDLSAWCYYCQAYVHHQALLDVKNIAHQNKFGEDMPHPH

Homo sapiens [6] = species: Homo sapiens; experiment: Selectivity index, ratio of IC50 for human HDAC3 to IC50 for human HDAC6
[7] = target: T3, Polyamine deacetylase HDAC10 (Homo sapiens, UniProt Q969S8); experiment: Inhibition of human HDAC10 using RHKKAc peptide as substrate
T3 sequence (Q969S8 whole entry): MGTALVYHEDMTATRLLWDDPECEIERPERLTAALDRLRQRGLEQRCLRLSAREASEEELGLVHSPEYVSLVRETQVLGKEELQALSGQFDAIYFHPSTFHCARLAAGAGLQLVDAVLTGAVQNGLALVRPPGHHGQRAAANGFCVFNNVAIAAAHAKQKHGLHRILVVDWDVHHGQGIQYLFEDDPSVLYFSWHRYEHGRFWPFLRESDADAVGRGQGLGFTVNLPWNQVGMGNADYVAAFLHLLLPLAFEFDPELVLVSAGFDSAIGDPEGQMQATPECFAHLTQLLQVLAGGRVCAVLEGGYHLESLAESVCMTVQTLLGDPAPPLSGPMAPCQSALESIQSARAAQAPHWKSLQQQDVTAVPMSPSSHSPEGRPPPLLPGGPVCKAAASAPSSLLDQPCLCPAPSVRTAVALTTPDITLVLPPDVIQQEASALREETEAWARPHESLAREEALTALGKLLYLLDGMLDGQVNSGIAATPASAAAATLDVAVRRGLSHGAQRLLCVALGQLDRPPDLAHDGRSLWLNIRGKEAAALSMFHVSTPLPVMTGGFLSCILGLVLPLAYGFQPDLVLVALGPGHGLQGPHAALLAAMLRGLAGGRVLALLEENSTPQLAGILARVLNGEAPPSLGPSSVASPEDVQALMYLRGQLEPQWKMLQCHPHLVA

[8] = target: T4, Protein deacetylase HDAC6 (Homo sapiens) (UniProt Q9UBN7); experiment: Inhibition of HDAC6 in human SH-SY5Y cells assessed as increase in acetylation of alpha-tubulin at 0.1 to 1 uM after 24 hrs by Western blot analysis; format: cell-based
T4 sequence (whole entry): T2 sequence (Q9UBN7 whole entry)
Summary of the method: (§1)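 SH-SY5Y cells in MEM with 10% FBS at 37 °C, 5% CO2, treated 24 h at 0.1–1 µM. Lysates in HEPES/Triton buffer; 20 µg protein run on SDS-PAGE and immunoblotted for acetyl-α-tubulin, α-tubulin, acetyl-histone H3 and histone H3 with ECL detection.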

SH-SY5Y = experiment: Inhibition of class 1 HDAC in human SH-SY5Y cells assessed as increase in acetylation of histone H3 at 0.1 to 1 uM after 24 hrs by Western blot analysis; format: cell-based; summary of the method: as §1

Row | Ratio IC50 (Homo sapiens [1]) | IC50 (Histone deacetylase 8) [nM] | Ratio IC50 (Homo sapiens [2]) | Ratio IC50 (Homo sapiens [3]) | IC50 (Histone deacetylase 2) [nM] | IC50 (Histone deacetylase 3) [nM] | IC50 (Histone deacetylase 1) [nM] | Ratio IC50 (Homo sapiens [4]) | IC50 [5] [nM] | Ratio IC50 (Homo sapiens [6]) | IC50 [7] [nM] | inhibition [8] | SMILES | inhibition (SH-SY5Y)
1 | 1.9 | 3530 | 4.3 | 0.7 | 4800 | 323 | 1210 | 2.7 | 1810 | 0.2 | 7740 | – | COc1cccc(C(=O)c2ccc3c(ccn3S(=O)(=O)c3cccc(/C=C/C(=O)NO)c3)c2)c1 | –
2 | 1.9 | 2750 | 3.7 | 0.16 | 1800 | 59.6 | 230 | 1.3 | 1420 | 0.04 | 5240 | – | O=C(/C=C/c1cccc(S(=O)(=O)n2ccc3cc(C(=O)c4ccc(F)cc4)ccc32)c1)NO | –
3 | 125 | 1490 | > 8400 | 262 | 7250 | 3910 | 3120 | 609 | 11.9 | 329 | > 100000 | – | Cc1ccc(C(=O)c2ccc3c(ccn3Cc3ccc(C(=O)NO)cc3)c2)cc1 | –
4 | 5.5 | 5340 | > 103 | 8.8 | 11600 | 996 | 8540 | 11.9 | 972 | 1.02 | > 100000 | – | COc1cc(C(=O)c2ccc3c(ccn3S(=O)(=O)c3ccc(/C=C/C(=O)NO)cc3)c2)cc(OC)c1OC | –
5 | 1.2 | 1420 | 6.9 | 0.7 | 2140 | 861 | 877 | 1.8 | 1180 | 0.7 | 8240 | – | COc1ccc(C(=O)c2ccc3c(ccn3S(=O)(=O)c3cccc(/C=C/C(=O)NO)c3)c2)cc1OC | –
6 | 2.2 | 1260 | > 178 | 2.3 | 1770 | > 100000 | 1320 | 3.1 | 562 | > 178 | > 100000 | – | COc1cc(C(=O)c2ccc3c(ccn3S(=O)(=O)c3cccc(/C=C/C(=O)NO)c3)c2)cc(OC)c1OC | –
7 | 48.8 | 756 | 1220 | 181 | 3030 | 6050 | 2800 | 196 | 15.5 | 390 | 18900 | – | COc1ccc(C(=O)c2ccc3c(ccn3Cc3ccc(C(=O)NO)cc3)c2)cc1OC | –
8 | 68.3 | 1120 | 2920 | 231 | 5140 | 5090 | 3790 | 313 | 16.4 | 310 | 47900 | – | COc1cccc(C(=O)c2ccc3c(ccn3Cc3ccc(C(=O)NO)cc3)c2)c1 | –
9 | 26 | 2810 | 65.3 | 13.3 | 1950 | 2050 | 1440 | 18.1 | 108 | 19 | 7050 | – | COc1ccc(C(=O)c2ccc3c(ccn3Cc3ccc(/C=C/C(=O)NO)cc3)c2)cc1 | –
10 | 1.1 | 812 | 7.8 | 1.7 | 424 | 232 | 1460 | 0.6 | 751 | 0.3 | 5890 | – | COc1ccc(C(=O)c2ccc3c(ccn3S(=O)(=O)c3cccc(/C=C/C(=O)NO)c3)c2)cc1 | –
11 | 11.8 | 10000 | > 118 | 8.4 | > 100000 | 2560 | 7160 | > 118 | 848 | 3.01 | > 100000 | – | COc1ccc(C(=O)c2ccc3c(ccn3S(=O)(=O)c3ccc(/C=C/C(=O)NO)cc3)c2)cc1 | –
12 | – | – | – | – | – | – | – | – | 1540 | – | – | – | COc1cc(C(=O)c2ccc3c(ccn3Cc3ccc(C(=O)NO)cc3)c2)cc(OC)c1OC | –
13 | 15.2 | 2170 | – | 24.3 | 5740 | – | 3480 | 40.1 | 143 | – | – | – | COc1cc(C(=O)c2ccc3c(ccn3Cc3ccc(/C=C/C(=O)NO)cc3)c2)cc(OC)c1OC | –
14 | 1.6 | 4480 | 3.3 | 0.5 | 7270 | 891 | 1420 | 2.6 | 2750 | 0.3 | 9100 | – | Cc1ccc(C(=O)c2ccc3c(ccn3S(=O)(=O)c3cccc(/C=C/C(=O)NO)c3)c2)cc1 | –
15 | – | – | – | – | – | – | – | – | – | – | – | Active | O=C(CCCCCCNC(=O)c1cnc(N(c2ccccc2)c2ccccc2)nc1)NO | Active

From ChEMBL document CHEMBL4196108, “5-Aroylindoles Act as Selective Histone Deacetylase 6 Inhibitors Ameliorating Alzheimer's Disease Phenotypes” (J Med Chem, 2018)
